Measurements reported in the EternaBench riboswitch data.

System: MS2 coat protein
Assay: apparent Kd, MS2 coat protein; higher = weaker binding; RNA-MaP array; FMN 200 µM where present
Method in brief: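 Green signal was scaled to red-channel RNA signal and control-cluster median Fmax, and the apparent Kd was taken as the median of filtered per-cluster binding-curve fits. The binding series used SNAP-549-labelled MS2 coat protein from 0.7 or 1.5 nM, doubling to 3 µM, on designs transcribed by stalled E. coli RNA polymerase on Illumina sequencing-chip clusters. Each series ran without and then with constant ligand in 100 mM Tris-HCl pH 7.5, 80 mM KCl, 4 mM MgCl2, BSA, DTT, yeast tRNA and Tween-20.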

[1] = designed as: OFF switch for flavin mononucleotide, no ligand
[2] = ligand present: flavin mononucleotide, designed as: OFF switch for flavin mononucleotide
[3] = designed as: ON switch for flavin mononucleotide, no ligand
[4] = ligand present: flavin mononucleotide, designed as: ON switch for flavin mononucleotide

Sequence | apparent Kd [1] | apparent Kd [2] | apparent Kd [3] | apparent Kd [4]
UUAUUUUUAUGAUUGAGGAUAGGGCAGGAUAUACAUGAGGAUCACCCAUGUAAAGCAAUAAGGAGGUAGAAGGGCCAACCUCAU | 0.0243 µM | 0.0201 µM |  | 
AGUAAGCUUGAGAAGGUGAAGUGGAAACAUGAGGAUCACCCAUGUAUUAGGAAGCCUGGUUUUGUCAAGGAUAUCGGGUUUACA |  |  | 0.0122 µM | 0.0126 µM
ACCUCACAUGAGGAUCACCCAUGUAAGGAUAUCUUCGCUUUGACGUUGUUCUAUGCGAAGAGAAGGUACACGGC | 0.0283 µM | 0.111 µM |  | 
CCGGUAAAGGAGGAUAUAGGAGUCGAUAGACACCUAGAAGGCCUGACAUGAGGAUCACCCAUGUGUCCUUCCGG | 0.0177 µM | 0.0767 µM |  | 
UGUUAGUAGACAGGAUAUUGAAUGUUAAGUAUUAACAUGAGGAUCACCCAUGUAUUAGAUUGGUACAAGAAGGGUCAAGUUUGU |  |  | 0.38 µM | 0.653 µM
GUAUAUACGUGGUACAUGAGGAUCACCCAUGUGUCUUUACAUGAGGAUAUGGAUUCUAAUUGGAUCCAGAAGGCAUGUAUAUAC |  |  | 0.0731 µM | 0.027 µM
CUGCUUCCCAGUAUGGGUAUUUAUACAGAAGGCCAGACACAUGAGGAUCACCCAUGUCAAGUAAUGGAGGAUAUGUUAUUGUCG |  |  | 0.0109 µM | 0.00497 µM
GACUGGCAGCUAGGAUAUGGGCGAUCACAUGAGGAUCACCCAUGUCAACAUCAAAACAAGAUUAACCAGAAGGAGCCGCGGGCU |  |  | 0.0173 µM | 0.0497 µM
AGUACACAUGAGGAUCACCCAUGUGAGGAUAUCGAUGUCCCAGGGCGGGUGCGGGACUCGAGAAGGCACUUGGU | 0.0471 µM | 0.154 µM |  | 
CUAAAUCAUGUAGGAUAUGCAUGGCGAAGCUACGCAGAAGGACAUGAGGAUCACCCAUGUCUCUCCGUCUGCAUACAGACGGAG | 0.0201 µM | 0.123 µM |  | 
ACUUUCAUUGUGAGGAUAUGCCCAAAUAAAAGCGGGCAGAAGGCACAUGAGGAUCACCCAUGUCCUGCGGUUAU | 0.0346 µM | 0.394 µM |  | 
UACUGGUGUGAGAAGGGACAUAUCUCCAUGAGGGCAGGGCGAUUAGAGAAGUCAGGAUAUCACAUGAGGAUCACCCAUGUGACA | 0.00814 µM | 0.00851 µM |  | 
AUAAAAGUAGGAUAUUGACUGAUCGACAUGAGGAUCACCCAUGUGGUGCUGUGCGGUAUUCAAGAAGGGCUAAAAU | 0.0218 µM | 0.0322 µM |  | 
UAAUCGUUGCAGAAGGUUAUUAUUAUAUCGUGUCACUUAACAUGAGGAUCACCCAUGUUUUUGAUGAAGGAUAUGCAACGGUAG | 0.00674 µM | 0.00683 µM |  | 
UAAAAGACUAGCAUUCUAAAGAUCACAUGAGGAUCACCCAUGUAGGAUAUGAGCAGAAAAUCUGCUCAGAAGGACAUGCUAGUC | 0.00551 µM | 0.00602 µM |  | 
GAGUGUACGGAGGAUAUGUUAUACGAUGACCGAACAGAAGGCCGAACAUGAGGAUCACCCAUGUGUCUUCUAGG | 0.016 µM | 0.0228 µM |  | 
ACAUGAUAUGUAGGAUAUCACAACUUGUGUUAUAAAAUUGUAUUUUAGGAUUGAGAAGGACAUUUACAUGAGGAUCACCCAUGU | 0.0155 µM | 0.0128 µM |  | 
UUGGGUCGGGAGGAUAUUCGGGCUCAUGGGCUUGGAGAAGGCUCGACAUGAGGAUCACCCAUGUAAGUGUACUU | 0.153 µM | 0.542 µM |  | 
CCCUGAGACUGGUUAAUUGGCUGAUAGGAUAUCCUCGGACAUGAGGAUCACCCAUGUUAACUAUUGGAGAAGGGUCAGCGAAAG |  |  | 0.445 µM | 0.181 µM
UUAGGCUUCUAGAAGGCAGUCCAGCUGGAGGACUGAGGAUAUAGGCACCUAACAUGAGGAUCACCCAUGUUAGUGAUUCCUCAA | 0.0387 µM | 0.073 µM |  | 
CGUAAGCAAGGAUAUACAUGAGGAUCACCCAUGUAGCUUUGCUUCGUGGGCACAACAUGUAGAAGGUGCGAAAA | 0.0153 µM | 0.0133 µM |  | 
UGUGUGUGGCAGGAUAUGCAGGUAAUAAGACGGGUAGAAGGGUCUACAUGAGGAUCACCCAUGUGGCCGGUUGG | 0.0161 µM | 0.0182 µM |  | 
UUUUAAUAAAAGAAGGAGCACUACAUGAGGAUCACCCAUGUGUUAGUAGUUAGGAUAUUUAAUAACAUGAGGAUCACCCAUGUA |  |  | 0.194 µM | 0.0869 µM
GCGUACAUAUCAGGAUAUCAUUGAAUGGAUUAACACAGUGAAUACAUGAGGAUCACCCAUGUGCUUGAGAAGGGAUUACUACGC | 0.0111 µM | 0.0104 µM |  | 
UGAACUAUGUAGAAGGCCCACAUUAAUAUGUAGGGAGGAUAUACAUGAGGAUCACCCAUGUGAAGAGCAAGAGGAUUUAACAGA | 0.0239 µM | 0.106 µM |  | 
UUUAGUUCAGGAUAUGUAGAUUUUAACAUGAGGAUCACCCAUGUAGAUCCUGAUCCUGCUACAGAAGGGAAUAUUU | 0.0231 µM | 0.0251 µM |  | 
CCAUAACAUGAGGAUCACCCAUGUCGACUAAAUCAAGGAUAUGGGAACGCGCAAGCAAAACCAGAAGGUGAGGUCC |  |  | 0.255 µM | 0.236 µM
AGAAAUUAGUGAGGAUAUGCAUAAUGUGUAGCUGCAGAAGGCACGGACCACAAGACAUGAGGAUCACCCAUGUGGUAUAUAGAU | 0.0259 µM | 0.0293 µM |  | 

Sequence | apparent Kd [1] | apparent Kd [2] | apparent Kd [3] | apparent Kd [4]
GUAACAUGAGGAUCACCCAUGUAUAGAACGCUUAAUAGAUCUGAGGAUAUACUAGAAUUUACGUAGUAGAAGGCAGUGGGUACA |  |  | 0.0359 µM | 0.0269 µM
UCCUGACAUGAGGAUCACCCAUGUAAUUCCUGCCGAGGAUAUGGGCAACAAAGCGGUUGGCCAGAAGGCGGACAGC |  |  | 0.252 µM | 0.15 µM
CCCACGAAAGUCGAACGAUGUACGAGAAGGACAAUAACAUGACAUGAGGAUCACCCAUGUGCCAUGUAGGAUAUCGUACAUGGG | 0.00855 µM | 0.00817 µM |  | 
AGAUUCAUGGCCCGUUCGGGCCCACAUGAGGAUCACCCAUGUGAGGAUAUGAUGUACCUGAUUCAUCAGAAGGCGCAUGCGAAA | 0.00732 µM | 0.0205 µM |  | 
GUAUUAAAGAUCCAUUUUUACAACAUGAGGAUCACCCAUGUGCAGGAUAUCGUGUGUUUUAUAUUCGAGAAGGGCAAAUUCAUU | 0.0518 µM | 0.109 µM |  | 
CUUAUGUAAGGAUAUCAGUAGUAAAAAAAUAAAAUUACUACUGAGAAGGUACAUGAGGAUCACCCAUGUCUUUC | 0.113 µM | 0.0505 µM |  | 
CCUCCACAUGAGGAUCACCCAUGUCAGGAUAUCGUGUGCGCGUUUUCGGUCUUUCGUGCGAGAAGGGACGUCUG | 0.0369 µM | 0.035 µM |  | 
GAUCAACAUGAGGAUCACCCAUGUGAGGAUAUGAUACUAUGUACUUCGGUACAUAGUAUCAGAAGGCAUUAGGA | 0.0518 µM | 0.0396 µM |  | 
AUCAGCUCGUCAGGAUAUACGUCACUGCGGCAGCAGUGUGGUAAGAUCACAUGAGGAUCACCCAUGUAGAAGGGACGAGCUGAU | 0.0131 µM | 0.26 µM |  | 
GCGUCAGAAUUAAUUGUGACAGACAGAAGGCAAUAGUAUGUGACCGACAUGAGGAUCACCCAUGUUGAGGAUAUGUAUUGACAC | 0.00568 µM | 0.00708 µM |  | 
AAUAUGUUGCAGAAGGUUAUAUUUUUUUAGUACCUCAUGACAUGAGGAUCACCCAUGUAUUUGUUGAAGGAUAUGCAAUAUAUU | 0.0231 µM | 0.0208 µM |  | 
AUCAGCUCGUCAGGAUAUACGUCACUGCGUCGGCAGUGUGGUAAGAUCACAUGAGGAUCACCCAUGUAGAAGGGACGAGCUGAU | 0.0144 µM | 0.28 µM |  | 
CGAUAUAUGAAGGGCGAAAGCCCACAUGAGGAUCACCCAUGUAGAAGGCGGGCCGCAACGCGGCCCGAGGAUAUAUAGUAUACA | 0.00805 µM | 0.00884 µM |  | 
CUAUUGGUAACAGGAUAUAUGAGUCCUACAUGAGGAUCACCCAUGUAGGUGAUCUAACGAGAUUAGUAGAAGGGUUACCAAUAG |  |  | 0.0169 µM | 0.00834 µM
GGCUUGCAGCUAGGAUAUGGGCGAUCACAUGAGGAUCACCCAUGUCAACAUCAAAACAAGAUUAACCAGAAGGAGCCGCGGGUU |  |  | 0.0506 µM | 0.153 µM
GAUAUAGUUGAGAAGGGAAGGGCACAGUCCUCUCUAAAACUACAUGAGGAUCACCCAUGUGGCUUUCAGGAUAUCAGCGCUAAA | 0.0225 µM | 0.109 µM |  | 
AUUAUUAUAUUAUACAUGAGGAUCACCCAUGUUAUAAGUCAUGAGGAUAUGGUAUUGUAGUUUUUCCAGAAGGCAUUUAACUUA |  |  | 0.0103 µM | 0.00604 µM
UUAAUUCGAAACAUGAGGAUCACCCAUGUGUUGUGGUUAAUAUAGGAUAUGUGUAUACUUUUAUGACAGAAGGAUGAUGGUACU |  |  | 0.0143 µM | 0.0118 µM
UUGUUACGAUUAGGAUAUUAUAGAUUGAAUAGUAUGAUUUACAUGAGGAUCACCCAUGUUACAUUUAAGAAGGAAUCGAAUUAU | 0.0211 µM | 0.0169 µM |  | 
GUCAGCUCGUGAGGAUAUACAACACUGCUUCGGCAGCGUAUUAAGAUCACAUGAGGAUCACCCAUGUAGAAGGCACGAGCUGAU | 0.0117 µM | 0.206 µM |  | 
ACAGAUCCUGACAUGAGGAUCACCCAUGUUAGAUUGUUAUGUCAGGAUAUUAUCUGGCAACCAGAUGAGAAGGGACGAUCUGUG |  |  | 0.24 µM | 0.0155 µM
GGAGCACACAUUAACAUGAGGAUCACCCAUGUCAAAAGACAUGAGGAUAUGGAUCCGAAAAGGAUCCAGAAGGCAUUGUGCUCC |  |  | 0.372 µM | 0.0282 µM
CACCGUUACACAGGAUAUCUUACAUGAGGAUCACCCAUGUAAUAAAUGAGAAUUUCGAAUGUAUUAGAGAAGGGUGGAAUCGGC | 0.0377 µM | 0.0902 µM |  | 
ACAUGAUACAAGAAGGAUGUAUUAGAUUUGAUCAUAGGAUAUUGUUAUAUUGUUUACUCUAAUAACAUGAGGAUCACCCAUGUA |  |  | 0.0107 µM | 0.00753 µM
UUUCAGCAAGGAUAUACGGGCUGUGCUUUUCAUUUCUUACAACAUGAGGAUCACCCAUGUAGAAGGUGCUUCUU | 0.297 µM | 0.736 µM |  | 
GGGUACAUCGGAGGAUAUCAUGUAAAUACAUGAGGAUCACCCAUGUCGAUGGAGACAUCGGAGAUUGAGAAGGCCGGUGUACCG |  |  | 0.165 µM | 0.0099 µM
GGAUAGGACAGAGGAUAUACGGAUAGGAUCUACUAUCUUCCUUAAAUAACAUGAGGAUCACCCAUGUAGAAGGCUGUCCUAUCG | 0.0186 µM | 0.0679 µM |  | 
